Data published in ChEMBL document CHEMBL3351942, “Rexinoids isolated from Sophora tonkinensis with a gene expression profile distinct from the synthetic rexinoid bexarotene” (J Nat Prod, 2014).
Activity calls are given as the source filed them. The rule behind the calls is not given here.

Experiments:
[1] = target: T1, Retinoic acid receptor RXR-beta (Homo sapiens) (UniProt P28702); experiment: Binding affinity to RXRbeta (unknown origin) by receptor-SRC1 cofactor complex formation assay
T1 sequence (whole entry): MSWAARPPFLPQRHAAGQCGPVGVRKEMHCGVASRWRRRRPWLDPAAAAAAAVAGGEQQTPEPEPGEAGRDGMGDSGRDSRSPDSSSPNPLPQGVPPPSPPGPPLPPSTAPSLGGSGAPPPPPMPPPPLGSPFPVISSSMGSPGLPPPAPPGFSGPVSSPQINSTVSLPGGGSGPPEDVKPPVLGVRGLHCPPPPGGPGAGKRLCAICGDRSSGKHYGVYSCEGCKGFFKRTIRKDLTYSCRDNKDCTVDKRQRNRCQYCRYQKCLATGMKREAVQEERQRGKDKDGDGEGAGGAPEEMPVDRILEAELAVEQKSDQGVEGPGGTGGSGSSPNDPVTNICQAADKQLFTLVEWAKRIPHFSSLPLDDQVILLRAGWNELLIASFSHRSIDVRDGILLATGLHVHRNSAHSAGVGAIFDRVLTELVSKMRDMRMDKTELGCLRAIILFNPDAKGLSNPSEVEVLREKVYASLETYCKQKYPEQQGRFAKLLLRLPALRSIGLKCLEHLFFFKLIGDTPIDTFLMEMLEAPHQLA
How it was run: (§1)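 Ligand-dependent binding of RXR isotype to coactivator SRC-1 in an NR cofactor kit, detected with HRP-conjugated anti-RXR antibody at OD450. The full agonist CD3254 defined 100% and vehicle 0%. Efficacy was taken as maximum B/Bmax% and potency as EC50.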

[2] = tested on: RAW264.7; experiment: Activation of RXR/LXR heterodimer in mouse RAW264.7 cells assessed as increase in ABCA1 mRNA level at 10 uM by quantitative RT-PCR analysis; format: cell-based
How it was run: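 RAW264.7 macrophages in DMEM/10% FBS, exposed 24 h with or without LXR agonist T0901317; ABCA1 mRNA by SYBR green qRT-PCR, β-actin-normalized, fold vs vehicle; means ± SD of three determinants, one of three independent experiments; one-way ANOVA, Bonferroni.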

[3] = target: T2, Retinoic acid receptor RXR-gamma (Homo sapiens) (UniProt P48443); experiment: Binding affinity to RXRgamma (unknown origin) by receptor-SRC1 cofactor complex formation assay; how it was run: as §1
T2 sequence (whole entry): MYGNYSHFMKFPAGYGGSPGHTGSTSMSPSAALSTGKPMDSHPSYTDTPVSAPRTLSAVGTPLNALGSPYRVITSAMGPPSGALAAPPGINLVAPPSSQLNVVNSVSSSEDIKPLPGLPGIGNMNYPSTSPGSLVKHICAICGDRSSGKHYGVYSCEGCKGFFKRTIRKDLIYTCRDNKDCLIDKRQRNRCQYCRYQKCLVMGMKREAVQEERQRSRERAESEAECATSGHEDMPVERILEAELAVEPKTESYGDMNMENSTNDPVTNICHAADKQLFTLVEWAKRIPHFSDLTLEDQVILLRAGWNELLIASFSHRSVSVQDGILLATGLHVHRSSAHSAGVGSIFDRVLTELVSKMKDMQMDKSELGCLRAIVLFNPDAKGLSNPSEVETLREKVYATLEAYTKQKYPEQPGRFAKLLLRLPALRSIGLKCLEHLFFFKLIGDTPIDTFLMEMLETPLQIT

[4] = target: T3, Retinoic acid receptor RXR-alpha (Homo sapiens) (UniProt P19793); experiment: (§2) Agonist activity at human RXR-alpha expressed in HEK293 cells coexpressing with pCMX-beta-gal after 24 to 48 hrs by luciferase reporter gene assay; format: cell-based
T3 sequence (whole entry): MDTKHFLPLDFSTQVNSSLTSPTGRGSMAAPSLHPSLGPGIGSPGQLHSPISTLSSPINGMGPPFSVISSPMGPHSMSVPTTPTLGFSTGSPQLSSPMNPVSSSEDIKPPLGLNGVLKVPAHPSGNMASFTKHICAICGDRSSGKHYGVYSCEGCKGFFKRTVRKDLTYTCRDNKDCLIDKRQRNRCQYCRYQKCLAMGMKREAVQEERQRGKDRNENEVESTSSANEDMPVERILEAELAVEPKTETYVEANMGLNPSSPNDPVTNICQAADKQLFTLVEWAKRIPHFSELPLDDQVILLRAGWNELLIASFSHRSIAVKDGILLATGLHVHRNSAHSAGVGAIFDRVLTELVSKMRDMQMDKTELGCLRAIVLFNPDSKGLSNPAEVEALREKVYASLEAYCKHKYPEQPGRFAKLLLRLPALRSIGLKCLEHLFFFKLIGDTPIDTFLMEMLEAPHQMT
How it was run: (§3)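 HEK293 cells transfected by calcium phosphate with 60 ng pCMX-hRXR-α, 150 ng CRBPII-tk-Luc and 30 ng pCMX-β-gal plus carrier pUC18 (600 ng DNA per well). After 8 h the cells were washed and exposed to compound in medium with 10% FBS for 24−48 h. Luciferase was normalized to β-galactosidase. Triplicate or quadruplicate; representative of three independent experiments; EC50 from dose-response.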

[5] = target: T4, Retinoic acid receptor RXR-alpha (Homo sapiens, UniProt P19793); experiment: as §2; format: cell-based; how it was run: as §3
T4 sequence (P19793 whole entry): T3 sequence (whole entry)

[6] = target: T5, Peroxisome proliferator-activated receptor alpha (Homo sapiens) (UniProt Q07869); experiment: Activation of PPARalpha (unknown origin) by receptor-CBP cofactor complex formation assay
T5 sequence (whole entry): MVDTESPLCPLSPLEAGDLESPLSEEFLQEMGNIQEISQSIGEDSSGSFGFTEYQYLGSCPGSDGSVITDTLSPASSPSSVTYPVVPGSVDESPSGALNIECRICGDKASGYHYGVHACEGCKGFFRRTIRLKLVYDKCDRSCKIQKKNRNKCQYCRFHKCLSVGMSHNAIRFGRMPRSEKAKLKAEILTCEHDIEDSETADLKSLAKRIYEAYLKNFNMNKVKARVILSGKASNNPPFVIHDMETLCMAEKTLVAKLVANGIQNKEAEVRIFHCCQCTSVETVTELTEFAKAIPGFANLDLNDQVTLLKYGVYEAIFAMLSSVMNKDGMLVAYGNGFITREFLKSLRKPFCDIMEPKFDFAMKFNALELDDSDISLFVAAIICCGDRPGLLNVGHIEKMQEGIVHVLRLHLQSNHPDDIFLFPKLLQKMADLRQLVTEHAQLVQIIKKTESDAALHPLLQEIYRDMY
How it was run: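 Cell-free cofactor recruitment ELISA: ligand-dependent binding of PPAR isotypes to CBP, detected by HRP-conjugated anti-PPAR antibody at OD450. Full agonists GW7647 (α), GW1929 (γ), GW501516 (δ) define 100%, vehicle 0%; efficacy as maximum B/Bmax% and potency as EC50.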

[7] = target: T3, Retinoic acid receptor RXR-alpha (Homo sapiens); experiment: Agonist activity at human RXR-alpha expressed in HEK293 cells coexpressing with pCMX-beta-gal at 10 uM after 24 to 48 hrs by luciferase reporter gene assay in presence of PA452 pan-antagonist; format: cell-based
How it was run: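 RXRα reporter in HEK293: cotransfected with RXRα expression vector, luciferase reporter and pCMX-β-gal. Eight hours after transfection, cells were treated with test compound at 10 μM with or without the RXR pan-antagonist PA452 (10 μM). Luciferase was normalized to β-galactosidase. Means ± SD of three determinants; representative of three experiments; one-way ANOVA with Bonferroni's t-test.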

Activity [1]: inactive | Activity [3]: inactive | Activity [4]: Dose-dependent effect | EC50 [5]: 0.77 µM | Activity [6]: inactive | Activity [7]: inactive
Compound: CC(C)=CCc1cc([C@@H]2CC(=O)c3ccc(O)c(CC=C(C)C)c3O2)cc2c1OC(C(C)(C)O)C2 (some centres not stated)
Activity [2]: Active
